Assay results taken from ChEMBL document CHEMBL1131631, “Piperazinyl oxazolidinone antibacterial agents containing a pyridine, diazene, or triazene heteroaromatic ring” (1998).
In brackets after ≈: the same amount, converted by molar mass. Each block holds one compound with its values, some of them ahead of it.

Legend:
[1] = system: Staphylococcus epidermidis; assay: Minimum inhibitory concentration against Staphylococcus epidermis UC12084; type: functional
Summary of the method: (§1)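 MIC in µg/mL. S. aureus UC 9213 is methicillin-susceptible, and S. aureus UC 6685 and S. epidermidis UC 12084 are methicillin-resistant. E. faecalis UC 9217 and S. pneumoniae UC 9912 were also tested.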

Mus musculus [2] = assay: compound was tested against Staphylococcus aureus UC9213 the eperezolid administered (PO) in mouse positive control expressed as ED50 values.
Mus musculus [3] = assay: Compound was tested against Staphylococcus aureus UC9213 after po administration in mouse; type: functional
Summary of the method: (§2)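 Lethal systemic S. aureus infection in mice, with oral dosing. The ED50 is the dose in mg/kg body weight per dose that reduces mortality by 50%. The 95% confidence limits are −50% and +100% of the nominal value.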

Enterococcus faecalis = assay: Minimum inhibitory concentration against Enterococcus faecalis UC9217; type: functional; summary of the method: as §1
Staphylococcus aureus [4] = assay: Minimum inhibitory concentration against Staphylococcus aureus UC6685; type: functional; summary of the method: as §1
Streptococcus pneumoniae [5] = assay: Minimum inhibitory concentration Streptococcus pneumoniae UC9912; type: functional; summary of the method: as §1
Staphylococcus aureus [6] = assay: Minimum inhibitory concentration against Staphylococcus aureus UC9213; type: functional; summary of the method: as §1
Staphylococcus aureus [7] = assay: compound was tested against Staphylococcus aureus UC9213 the eperezolid administered positive control expressed as ED50 values.; type: functional
Summary of the method: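 Eperezolid was given orally in the same lethal systemic mouse S. aureus trial as the test agents. The ED50 is the mg/kg/dose that reduces mortality by 50%.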

Staphylococcus aureus [8] = assay: compound was tested against Staphylococcus aureus UC9213 after po administration.; type: functional; summary of the method: as §2
Caco-2 [9] = assay: permeability assessment across a monolayer of caco-2 cells in presence of GSH in aqueous base.; type: functional, Homo sapiens
Streptococcus pneumoniae [10] = assay: MIC activity against Streptococcus pneumoniae UC9912; type: functional; summary of the method: as §1
Caco-2 [11] = assay: permeability assessment across a monolayer of caco-2 cells in absence of GSH in aqueous base.; type: functional, Homo sapiens
Caco-2 [12] = assay: permeability assessment across […]; type: functional, Homo sapiens

SMILES: CC(=O)NC[C@H]1CN(c2ccc(N3CCN(c4ccc(C#N)cn4)CC3)c(F)c2)C(=O)O1
MIC [1]: 0.5 µg/mL (≈ 1.14 µM)
ED50 (Mus musculus [2]): 5.8 mg/kg
ED50 (Mus musculus [3]): 6.8 mg/kg
MIC (Enterococcus faecalis): 1 µg/mL (≈ 2.28 µM)
MIC (Staphylococcus aureus [4]): 2 µg/mL (≈ 4.56 µM)
MIC (Streptococcus pneumoniae [5]): 0.5 µg/mL (≈ 1.14 µM)
MIC (Staphylococcus aureus [6]): 2 µg/mL (≈ 4.56 µM)

SMILES: CC(=O)NC[C@H]1CN(c2ccc(N3CCN(c4cccc(C)n4)CC3)c(F)c2)C(=O)O1
MIC [1]: 2 µg/mL (≈ 4.68 µM)
MIC (Enterococcus faecalis): 2 µg/mL (≈ 4.68 µM)
MIC (Staphylococcus aureus [4]): 2 µg/mL (≈ 4.68 µM)
MIC (Streptococcus pneumoniae [5]): 0.5 µg/mL (≈ 1.17 µM)
MIC (Staphylococcus aureus [6]): 4 µg/mL (≈ 9.36 µM)

SMILES: CC(=O)NC[C@H]1CN(c2ccc(N3CCN(c4nc(F)c(F)cc4F)CC3)c(F)c2)C(=O)O1
MIC [1]: 1 µg/mL (≈ 2.14 µM)
MIC (Enterococcus faecalis): 2 µg/mL (≈ 4.28 µM)
MIC (Staphylococcus aureus [4]): 2 µg/mL (≈ 4.28 µM)
MIC (Streptococcus pneumoniae [5]): 0.5 µg/mL (≈ 1.07 µM)
MIC (Staphylococcus aureus [6]): 2 µg/mL (≈ 4.28 µM)

SMILES: CC(=O)NC[C@H]1CN(c2ccc(N3CCN(c4cnccn4)CC3)c(F)c2)C(=O)O1
MIC [1]: 0.5 µg/mL (≈ 1.21 µM)
ED50 (Mus musculus [2]): 3.2 mg/kg
ED50 (Mus musculus [3]): 12.5 mg/kg
MIC (Enterococcus faecalis): 2 µg/mL (≈ 4.83 µM)
MIC (Staphylococcus aureus [4]): 1 µg/mL (≈ 2.41 µM)
MIC (Streptococcus pneumoniae [5]): 0.5 µg/mL (≈ 1.21 µM)
MIC (Staphylococcus aureus [6]): 2 µg/mL (≈ 4.83 µM)

SMILES: CC(=O)NC[C@H]1CN(c2ccc(N3CCN(c4c(F)c(F)nc(F)c4F)CC3)c(F)c2)C(=O)O1
MIC [1]: > 16 µg/mL
MIC (Enterococcus faecalis): > 16 µg/mL
MIC (Staphylococcus aureus [4]): > 16 µg/mL
MIC (Streptococcus pneumoniae [5]): 2 µg/mL (≈ 4.12 µM)
MIC (Staphylococcus aureus [6]): > 16 µg/mL

SMILES: CC(=O)NC[C@H]1CN(c2ccc(N3CCN(c4nc(C)cc(C)c4C#N)CC3)c(F)c2)C(=O)O1
MIC [1]: 2 µg/mL (≈ 4.29 µM)
MIC (Enterococcus faecalis): 4 µg/mL (≈ 8.57 µM)
MIC (Staphylococcus aureus [4]): 4 µg/mL (≈ 8.57 µM)
MIC (Streptococcus pneumoniae [5]): 1 µg/mL (≈ 2.14 µM)
MIC (Staphylococcus aureus [6]): 4 µg/mL (≈ 8.57 µM)

SMILES: CC(=O)NC[C@H]1CN(c2ccc(N3CCN(c4nnc(Cl)c(C)c4C)CC3)c(F)c2)C(=O)O1
MIC [1]: 4 µg/mL (≈ 8.39 µM)
MIC (Enterococcus faecalis): > 16 µg/mL
MIC (Staphylococcus aureus [4]): > 16 µg/mL
MIC (Streptococcus pneumoniae [5]): 2 µg/mL (≈ 4.19 µM)
MIC (Staphylococcus aureus [6]): > 16 µg/mL

Further lines, with some results ahead:

MIC [1]: 1 µg/mL (≈ 2.1 µM)
MIC (Enterococcus faecalis): 1 µg/mL (≈ 2.1 µM)
MIC (Staphylococcus aureus [4]): 2 µg/mL (≈ 4.21 µM)
MIC (Streptococcus pneumoniae [5]): 0.5 µg/mL (≈ 1.05 µM)
MIC (Staphylococcus aureus [6]): 4 µg/mL (≈ 8.41 µM)
SMILES: COc1nc(OC)nc(N2CCN(c3ccc(N4C[C@H](CNC(C)=O)OC4=O)cc3F)CC2)n1

MIC [1]: 0.5 µg/mL (≈ 1.11 µM)
MIC (Enterococcus faecalis): 1 µg/mL (≈ 2.23 µM)
MIC (Staphylococcus aureus [4]): 1 µg/mL (≈ 2.23 µM)
MIC (Streptococcus pneumoniae [5]): 0.5 µg/mL (≈ 1.11 µM)
MIC (Staphylococcus aureus [6]): 2 µg/mL (≈ 4.46 µM)
SMILES: CC(=O)NC[C@H]1CN(c2ccc(N3CCN(c4cncc(Cl)n4)CC3)c(F)c2)C(=O)O1
ED50 (Staphylococcus aureus [7]): 3.2 mg/kg
ED50 (Staphylococcus aureus [8]): > 20 mg/kg

MIC [1]: 1 µg/mL (≈ 2.33 µM)
MIC (Enterococcus faecalis): 2 µg/mL (≈ 4.67 µM)
MIC (Staphylococcus aureus [4]): 2 µg/mL (≈ 4.67 µM)
MIC (Streptococcus pneumoniae [5]): 0.5 µg/mL (≈ 1.17 µM)
MIC (Staphylococcus aureus [6]): 4 µg/mL (≈ 9.34 µM)
SMILES: CC(=O)NC[C@H]1CN(c2ccc(N3CCN(c4ccc(C)nn4)CC3)c(F)c2)C(=O)O1
ED50 (Mus musculus [2]): 8.7 mg/kg
ED50 (Mus musculus [3]): 6.3 mg/kg

MIC [1]: 1 µg/mL (≈ 2.24 µM)
MIC (Enterococcus faecalis): 2 µg/mL (≈ 4.49 µM)
MIC (Staphylococcus aureus [4]): 4 µg/mL (≈ 8.98 µM)
MIC (Streptococcus pneumoniae [5]): 0.5 µg/mL (≈ 1.12 µM)
MIC (Staphylococcus aureus [6]): 4 µg/mL (≈ 8.98 µM)
SMILES: CC(=O)NC[C@H]1CN(c2ccc(N3CCN(c4nc(N)nc(N)n4)CC3)c(F)c2)C(=O)O1
ED50 (Mus musculus [2]): 4.4 mg/kg
ED50 (Mus musculus [3]): > 20 mg/kg

MIC [1]: 1 µg/mL (≈ 2.25 µM)
MIC (Enterococcus faecalis): 2 µg/mL (≈ 4.5 µM)
MIC (Staphylococcus aureus [4]): 4 µg/mL (≈ 9 µM)
MIC (Streptococcus pneumoniae [5]): < 0.5 µg/mL
MIC (Staphylococcus aureus [6]): 8 µg/mL (≈ 18 µM)
SMILES: CC(=O)NC[C@H]1CN(c2ccc(N3CCN(c4cc(N)nc(N)n4)CC3)c(F)c2)C(=O)O1

MIC [1]: 16 µg/mL (≈ 33.2 µM)
MIC (Enterococcus faecalis): > 16 µg/mL
MIC (Staphylococcus aureus [4]): > 16 µg/mL
MIC (Streptococcus pneumoniae [5]): 2 µg/mL (≈ 4.15 µM)
MIC (Staphylococcus aureus [6]): > 16 µg/mL
SMILES: CC(=O)NC[C@H]1CN(c2ccc(N3CCN(c4nccc(C(F)(F)F)n4)CC3)c(F)c2)C(=O)O1

MIC [1]: 0.5 µg/mL (≈ 1.11 µM)
MIC (Enterococcus faecalis): 1 µg/mL (≈ 2.23 µM)
MIC (Streptococcus pneumoniae [10]): 0.5 µg/mL (≈ 1.11 µM)
MIC (Staphylococcus aureus [4]): 1 µg/mL (≈ 2.23 µM)
MIC (Staphylococcus aureus [6]): 2 µg/mL (≈ 4.46 µM)
SMILES: CC(=O)NC[C@H]1CN(c2ccc(N3CCN(c4ccnc(Cl)n4)CC3)c(F)c2)C(=O)O1
ED50 (Staphylococcus aureus [7]): 1.8 mg/kg
[A] (Caco-2 [9]): 17 µM
ED50 (Staphylococcus aureus [8]): 14.6 mg/kg
[A] (Caco-2 [11]): 17 µM
[EA] (Caco-2 [12]): 50 µM

MIC [1]: 2 µg/mL (≈ 4.32 µM)
MIC (Enterococcus faecalis): 4 µg/mL (≈ 8.64 µM)
MIC (Staphylococcus aureus [4]): 4 µg/mL (≈ 8.64 µM)
MIC (Streptococcus pneumoniae [5]): 1 µg/mL (≈ 2.16 µM)
MIC (Staphylococcus aureus [6]): 8 µg/mL (≈ 17.3 µM)
SMILES: CC(=O)NC[C@H]1CN(c2ccc(N3CCN(c4cc(C)c(Cl)nn4)CC3)c(F)c2)C(=O)O1
ED50 (Staphylococcus aureus [7]): 8.7 mg/kg
ED50 (Staphylococcus aureus [8]): > 20 mg/kg

MIC [1]: 8 µg/mL (≈ 15.7 µM)
MIC (Enterococcus faecalis): 8 µg/mL (≈ 15.7 µM)
MIC (Staphylococcus aureus [4]): 8 µg/mL (≈ 15.7 µM)
MIC (Streptococcus pneumoniae [5]): 2 µg/mL (≈ 3.94 µM)
MIC (Staphylococcus aureus [6]): 16 µg/mL (≈ 31.5 µM)
SMILES: CCCOc1nc(Cl)nc(N2CCN(c3ccc(N4C[C@H](CNC(C)=O)OC4=O)cc3F)CC2)n1
